ChEMBL document CHEMBL2046280, “Discovery of the novel potent and selective FLT3 inhibitor 1-{5-[7-(3- morpholinopropoxy)quinazolin-4-ylthio]-[1,3,4]thiadiazol-2-yl}-3-p-tolylurea and its anti-acute myeloid leukemia (AML) activities in vitro and in vivo” (J Med Chem, 2012)
pIC50: −log10 of the molar value. Calls of active or inactive are those of the source. The rule behind the calls is not given here.

Columns and labels:
[1] = system: MV4-11; assay: Downregulation of STAT5 protein expression in human MV4-11 cells at 10 to 300 nM after 5 hrs by Western blot analysis; assay type: functional, cell-based
[2] = system: MCF7; assay: Cytotoxicity against human MCF7 cells after 72 hrs by MTT assay; settings: MCF7, 72 h
[3] = system: HeLa; assay: Cytotoxicity against human HeLa cells after 72 hrs by MTT assay
[4] = biological target: Hepatocyte growth factor receptor (Homo sapiens, UniProt P08581); assay: Inhibition of human Met
[5] = system: SH-SY5Y; assay: Cytotoxicity against human SH-SY5Y cells after 72 hrs by MTT assay
[6] = biological target: Serine/threonine-protein kinase pim-1 (Homo sapiens, UniProt P11309); assay: Inhibition of human Pim1
Sequence of Serine/threonine-protein kinase pim-1 (P11309 whole entry): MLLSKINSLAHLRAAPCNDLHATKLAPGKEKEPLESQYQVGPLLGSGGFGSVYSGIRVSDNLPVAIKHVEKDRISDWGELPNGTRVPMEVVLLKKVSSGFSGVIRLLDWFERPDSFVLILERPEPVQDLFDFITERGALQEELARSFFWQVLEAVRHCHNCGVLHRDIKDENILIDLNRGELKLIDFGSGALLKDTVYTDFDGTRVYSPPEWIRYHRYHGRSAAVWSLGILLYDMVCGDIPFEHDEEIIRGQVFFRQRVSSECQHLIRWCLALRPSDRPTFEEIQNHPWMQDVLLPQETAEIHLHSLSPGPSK

[7] = biological target: Macrophage colony-stimulating factor 1 receptor (Homo sapiens, UniProt P07333); assay: Inhibition of human FMS
Sequence of Macrophage colony-stimulating factor 1 receptor (P07333 whole entry): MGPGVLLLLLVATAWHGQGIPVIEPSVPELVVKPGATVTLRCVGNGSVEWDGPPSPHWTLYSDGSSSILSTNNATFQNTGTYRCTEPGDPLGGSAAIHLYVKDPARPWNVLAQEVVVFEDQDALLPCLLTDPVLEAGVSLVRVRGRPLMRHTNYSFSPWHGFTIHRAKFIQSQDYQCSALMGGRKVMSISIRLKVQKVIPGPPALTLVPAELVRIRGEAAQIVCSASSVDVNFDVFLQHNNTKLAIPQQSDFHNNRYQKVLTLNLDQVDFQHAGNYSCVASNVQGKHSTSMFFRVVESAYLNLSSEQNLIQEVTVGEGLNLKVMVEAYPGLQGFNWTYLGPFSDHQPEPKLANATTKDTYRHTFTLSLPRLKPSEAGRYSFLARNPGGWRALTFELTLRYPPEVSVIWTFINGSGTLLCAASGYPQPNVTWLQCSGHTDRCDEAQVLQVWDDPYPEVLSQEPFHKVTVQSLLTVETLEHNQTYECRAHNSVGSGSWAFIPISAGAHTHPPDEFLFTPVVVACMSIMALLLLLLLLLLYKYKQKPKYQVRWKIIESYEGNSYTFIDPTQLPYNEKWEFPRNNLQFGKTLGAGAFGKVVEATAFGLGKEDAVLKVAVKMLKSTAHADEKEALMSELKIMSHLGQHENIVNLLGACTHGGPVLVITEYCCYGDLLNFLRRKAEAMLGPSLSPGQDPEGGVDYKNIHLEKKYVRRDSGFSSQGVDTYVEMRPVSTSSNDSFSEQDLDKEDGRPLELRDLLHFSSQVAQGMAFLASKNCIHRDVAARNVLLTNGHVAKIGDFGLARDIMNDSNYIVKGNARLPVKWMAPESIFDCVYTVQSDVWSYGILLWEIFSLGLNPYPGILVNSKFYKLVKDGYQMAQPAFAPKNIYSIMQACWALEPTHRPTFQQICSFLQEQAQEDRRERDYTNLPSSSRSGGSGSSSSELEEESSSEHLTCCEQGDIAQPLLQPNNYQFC

[8] = system: PC-9; assay: Cytotoxicity against human PC9 cells after 72 hrs by MTT assay; settings: PC-9, 72 h
[9] = system: MV4-11; assay: Downregulation of Erk1/2 protein expression in human MV4-11 cells at 10 to 300 nM after 5 hrs by Western blot analysis; assay type: functional, cell-based
[10] = system: U-937; assay: Cytotoxicity against human U937 cells after 72 hrs by MTT assay; settings: U-937, 72 h
[11] = biological target: Tyrosine-protein kinase Lck (Homo sapiens, UniProt P06239); assay: Inhibition of human Lck
Sequence of Tyrosine-protein kinase Lck (P06239 whole entry): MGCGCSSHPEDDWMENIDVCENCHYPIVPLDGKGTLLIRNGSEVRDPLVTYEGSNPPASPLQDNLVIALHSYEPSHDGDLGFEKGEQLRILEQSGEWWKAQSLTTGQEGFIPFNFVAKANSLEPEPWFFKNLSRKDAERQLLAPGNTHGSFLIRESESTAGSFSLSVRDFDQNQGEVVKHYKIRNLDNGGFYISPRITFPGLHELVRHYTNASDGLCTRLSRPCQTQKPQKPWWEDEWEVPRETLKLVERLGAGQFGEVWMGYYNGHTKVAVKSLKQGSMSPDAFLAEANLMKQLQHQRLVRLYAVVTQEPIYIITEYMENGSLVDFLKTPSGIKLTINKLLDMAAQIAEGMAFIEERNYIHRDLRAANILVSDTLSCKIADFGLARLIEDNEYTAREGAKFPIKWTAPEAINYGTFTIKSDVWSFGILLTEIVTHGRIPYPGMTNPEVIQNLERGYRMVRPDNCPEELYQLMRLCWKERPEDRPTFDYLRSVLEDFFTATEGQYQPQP

[12] = biological target: Tyrosine-protein kinase JAK3 (Homo sapiens, UniProt P52333); assay: Inhibition of human JAK3
Sequence of Tyrosine-protein kinase JAK3 (P52333 whole entry): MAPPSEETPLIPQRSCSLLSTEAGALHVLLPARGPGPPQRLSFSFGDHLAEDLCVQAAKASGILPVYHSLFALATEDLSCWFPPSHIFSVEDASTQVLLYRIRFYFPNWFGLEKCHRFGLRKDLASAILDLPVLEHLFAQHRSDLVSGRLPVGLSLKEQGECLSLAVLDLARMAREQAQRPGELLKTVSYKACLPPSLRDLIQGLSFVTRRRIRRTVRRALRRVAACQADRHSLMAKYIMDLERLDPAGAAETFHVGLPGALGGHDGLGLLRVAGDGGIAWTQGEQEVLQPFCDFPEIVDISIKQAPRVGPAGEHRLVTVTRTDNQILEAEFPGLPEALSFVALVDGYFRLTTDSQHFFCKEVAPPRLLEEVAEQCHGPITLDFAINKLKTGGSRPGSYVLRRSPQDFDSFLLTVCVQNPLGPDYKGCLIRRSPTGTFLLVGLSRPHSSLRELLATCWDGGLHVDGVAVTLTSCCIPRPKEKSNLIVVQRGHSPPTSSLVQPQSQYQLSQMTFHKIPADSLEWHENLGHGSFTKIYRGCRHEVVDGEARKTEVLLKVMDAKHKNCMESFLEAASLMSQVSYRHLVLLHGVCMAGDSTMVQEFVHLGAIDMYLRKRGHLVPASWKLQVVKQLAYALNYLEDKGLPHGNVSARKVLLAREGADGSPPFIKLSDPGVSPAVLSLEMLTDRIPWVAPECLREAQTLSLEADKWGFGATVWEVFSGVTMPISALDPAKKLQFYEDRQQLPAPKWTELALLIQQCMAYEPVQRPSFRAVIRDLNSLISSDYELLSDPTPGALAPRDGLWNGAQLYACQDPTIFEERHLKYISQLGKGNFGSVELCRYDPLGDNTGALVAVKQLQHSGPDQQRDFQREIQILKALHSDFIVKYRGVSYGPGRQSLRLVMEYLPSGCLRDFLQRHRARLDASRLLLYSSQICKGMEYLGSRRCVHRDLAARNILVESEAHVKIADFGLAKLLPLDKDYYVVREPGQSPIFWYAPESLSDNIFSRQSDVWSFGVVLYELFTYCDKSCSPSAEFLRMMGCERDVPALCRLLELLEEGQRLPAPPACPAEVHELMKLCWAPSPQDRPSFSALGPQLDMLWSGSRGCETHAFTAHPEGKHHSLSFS

[13] = system: PC-3; assay: Cytotoxicity against human PC3 cells after 72 hrs by MTT assay; settings: PC-3, 72 h
[14] = system: LoVo; assay: Cytotoxicity against human LoVo cells after 72 hrs by MTT assay
[15] = biological target: Vascular endothelial growth factor receptor 2 (Homo sapiens, UniProt P35968); assay: Inhibition of human KDR
[16] = system: KARPAS-299; assay: Cytotoxicity against human KARPAS299 cells after 72 hrs by MTT assay; settings: KARPAS-299, 72 h
[17] = system: Ramos; assay: Cytotoxicity against human Ramos cells after 72 hrs by MTT assay
[18] = system: MV4-11; assay: Cytotoxicity against FLT3-dependent human MV4-11 cells after 72 hrs by MTT assay; assay type: functional, cell-based; settings: MV4-11, 72 h
Procedure, shortened: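 Leukemia cells at 1−4 × 10⁴ per well were exposed to increasing inhibitor concentrations for 72 h at 37 °C. MTT was then added for 2−4 h, and cells were lysed with 20% acidified SDS. OD read at 570 nm. Viability relative to 0.1% DMSO controls; triplicate. MV4-11 grown in IMDM, others in RPMI 1640 or DMEM with 10% FBS.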

[19] = system: DU-145; assay: Cytotoxicity against human DU145 cells after 72 hrs by MTT assay; settings: DU-145, 72 h
[20] = system: MV4-11; assay: Antitumor activity against human MV4-11 cells xenografted in NOD-SCID mouse assessed as tumor growth inhibition at 100 mg/kg, ip once daily for 21 days measured every 3 days relative to control; assay type: functional; settings: MV4-11, ip, route intraperitoneal, read-out: GI
Procedure, shortened: (§1)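 Female NOD-SCID mice, 6−7 weeks old, received 100 μL of MV4-11 cells (1 × 10⁸/mL in serum-free medium) s.c. in the hind flank. At 300−500 mm³ tumours, mice were randomized (6 per group). Drug was dissolved in 25% (v/v) PEG400 plus 5% DMSO and given ip once daily at 5 mL/kg. Calipers every 3 days; volume = a × b²/2.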

[21] = system: MV4-11; assay: Antitumor activity against human MV4-11 cells xenografted in NOD-SCID mouse assessed as tumor growth inhibition at 20 mg/kg, ip once daily for 21 days measured every 3 days; assay type: functional; settings: MV4-11, ip, route intraperitoneal, read-out: GI; procedure, shortened: as §1
[22] = system: MV4-11; assay: Antitumor activity against human MV4-11 cells xenografted in NOD-SCID mouse assessed as tumor regression at 20 mg/kg, ip administered qd for 21 days measured after 2 to 3 days of last dose by hematoxylin staining; assay type: functional, organism-based; parameters: dose 20 mg/kg
Procedure, shortened: (§2)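 NOD-SCID mice bearing MV4-11 tumours received 20 mg/kg/d ip and were sacrificed at set times after dosing. Tumours were formalin-fixed and paraffin-embedded, and 4−8 μm sections were cut. Proliferation by Ki67 immunostaining, apoptosis by TUNEL staining, tissue by hematoxylin staining; light-microscope imaging.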

[23] = biological target: Platelet-derived growth factor receptor beta (Homo sapiens, UniProt P09619); assay: Inhibition of human PDGFRbeta
[24] = biological target: Tyrosine-protein kinase SYK (Homo sapiens, UniProt P43405); assay: Inhibition of human Syk
[25] = Cytotoxicity against human SK cells after 72 hrs by MTT assay
[26] = system: MV4-11; assay: Antitumor activity against human MV4-11 cells xenografted in NOD-SCID mouse assessed as tumor mitotic index at 20 mg/kg, ip administered qd for 21 days measured after 2 to 3 days of last dose by Ki67 staining-based immunohistochemical analysis; assay type: functional, organism-based; parameters: dose 20 mg/kg; procedure, shortened: as §2
[27] = system: A-431; assay: Cytotoxicity against human A431 cells after 72 hrs by MTT assay; settings: A-431, 72 h
[28] = biological target: Vascular endothelial growth factor receptor 1 (Homo sapiens, UniProt P17948); assay: Inhibition of human FLT1
Sequence of Vascular endothelial growth factor receptor 1 (P17948 whole entry): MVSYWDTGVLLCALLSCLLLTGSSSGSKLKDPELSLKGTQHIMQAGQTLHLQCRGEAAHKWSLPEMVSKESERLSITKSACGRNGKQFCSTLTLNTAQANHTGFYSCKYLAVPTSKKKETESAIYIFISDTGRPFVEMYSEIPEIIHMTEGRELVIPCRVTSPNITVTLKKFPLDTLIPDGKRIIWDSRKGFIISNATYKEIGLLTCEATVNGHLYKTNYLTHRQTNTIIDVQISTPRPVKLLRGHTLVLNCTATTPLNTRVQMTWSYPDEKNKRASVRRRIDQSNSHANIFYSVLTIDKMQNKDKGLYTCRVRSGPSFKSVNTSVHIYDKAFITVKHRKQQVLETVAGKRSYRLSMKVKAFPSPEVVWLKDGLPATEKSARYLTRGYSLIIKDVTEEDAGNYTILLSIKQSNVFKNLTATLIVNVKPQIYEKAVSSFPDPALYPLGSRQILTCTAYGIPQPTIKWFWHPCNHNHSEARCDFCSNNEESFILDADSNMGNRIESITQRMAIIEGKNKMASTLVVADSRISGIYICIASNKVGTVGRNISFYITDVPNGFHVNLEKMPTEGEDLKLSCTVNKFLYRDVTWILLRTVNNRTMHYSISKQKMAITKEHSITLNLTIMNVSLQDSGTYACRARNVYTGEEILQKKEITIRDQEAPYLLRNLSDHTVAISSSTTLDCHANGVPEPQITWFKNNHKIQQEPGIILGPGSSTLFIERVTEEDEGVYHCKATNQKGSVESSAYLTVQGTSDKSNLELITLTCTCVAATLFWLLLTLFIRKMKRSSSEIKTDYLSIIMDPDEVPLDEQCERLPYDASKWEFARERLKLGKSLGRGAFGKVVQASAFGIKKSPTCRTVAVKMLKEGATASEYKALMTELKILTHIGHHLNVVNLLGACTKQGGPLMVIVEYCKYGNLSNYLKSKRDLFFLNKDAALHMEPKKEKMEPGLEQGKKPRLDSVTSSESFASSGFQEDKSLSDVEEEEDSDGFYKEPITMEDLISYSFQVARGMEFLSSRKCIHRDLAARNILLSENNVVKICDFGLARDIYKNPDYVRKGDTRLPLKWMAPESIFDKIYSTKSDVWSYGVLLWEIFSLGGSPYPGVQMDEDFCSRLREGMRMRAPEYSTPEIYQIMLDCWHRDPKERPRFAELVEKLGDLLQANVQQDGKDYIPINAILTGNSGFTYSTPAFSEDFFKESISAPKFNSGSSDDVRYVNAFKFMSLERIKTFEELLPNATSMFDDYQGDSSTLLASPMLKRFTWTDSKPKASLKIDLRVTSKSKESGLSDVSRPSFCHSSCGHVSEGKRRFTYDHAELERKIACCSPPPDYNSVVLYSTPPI

[29] = system: Mus musculus; assay: Toxicity in NOD-SCID mouse bearing human MV4-11 cells assessed as signs of toxicity at 20 to 100 mg/kg, ip administered qd for 21 days; assay type: organism-based; parameters: dose 20-100 mg/kg, route intraperitoneal; settings: in vivo, 504 h
Procedure, shortened: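 Female NOD-SCID mice (6−7 weeks old) received s.c. hind-flank injections of MV4-11 cells (100 μL of a 1 × 10⁸/mL suspension in serum-free medium). At 300−500 mm³, the mice were randomized into 4 groups of 6. They were dosed ip once daily for 21 days with 20, 40 or 100 mg/kg/d or vehicle (25% PEG400 plus 5% DMSO, 5 mL/kg). Body weight and signs of toxicity were followed throughout.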

[30] = system: MV4-11; assay: Antitumor activity against human MV4-11 cells xenografted in NOD-SCID mouse assessed as tumor growth regression at 100 mg/kg, ip once daily for 21 days measured every 3 days; assay type: functional, organism-based; parameters: dose 100 mg/kg; procedure, shortened: as §1
[31] = system: MDA-MB-231; assay: Cytotoxicity against human MDA-MB-231 cells after 72 hrs by MTT assay; settings: MDA-MB-231, 72 h
[32] = Cmax in Sprague-Dawley rat at 40 mg/kg, ip; assay type: ADME, organism-based; parameters: dose 40 mg/kg, route intraperitoneal; settings: in vivo
Procedure, shortened: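 Male Sprague−Dawley rats (200−250 g), n = 3, fasted overnight, with a femoral-vein catheter for blood sampling. Single 40 mg/kg ip dose; plasma drug levels measured by LC-MS/MS.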

[33] = system: SK-OV-3; assay: Cytotoxicity against human SKOV3 cells after 72 hrs by MTT assay; settings: SK-OV-3, 72 h
[34] = biological target: Serine/threonine-protein kinase PLK1 (Homo sapiens, UniProt P53350); assay: Inhibition of human PLK1
Sequence of Serine/threonine-protein kinase PLK1 (P53350 whole entry): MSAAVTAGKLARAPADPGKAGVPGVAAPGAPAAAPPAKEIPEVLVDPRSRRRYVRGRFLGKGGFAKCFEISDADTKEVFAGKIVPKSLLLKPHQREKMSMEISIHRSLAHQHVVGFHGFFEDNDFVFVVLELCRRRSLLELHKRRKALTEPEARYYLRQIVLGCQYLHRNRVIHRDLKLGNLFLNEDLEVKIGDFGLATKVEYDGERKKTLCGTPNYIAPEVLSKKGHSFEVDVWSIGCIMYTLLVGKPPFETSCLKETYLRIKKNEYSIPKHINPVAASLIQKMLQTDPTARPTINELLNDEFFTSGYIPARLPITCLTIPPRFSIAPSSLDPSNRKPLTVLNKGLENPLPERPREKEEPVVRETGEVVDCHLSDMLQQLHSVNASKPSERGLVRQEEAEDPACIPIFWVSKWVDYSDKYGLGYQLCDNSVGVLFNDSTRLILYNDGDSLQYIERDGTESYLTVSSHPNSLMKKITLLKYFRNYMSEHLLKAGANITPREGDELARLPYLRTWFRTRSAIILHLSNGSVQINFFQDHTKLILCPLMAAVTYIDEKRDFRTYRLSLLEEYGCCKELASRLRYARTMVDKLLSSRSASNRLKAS

[35] = Cytotoxicity against human HCC827 cells after 72 hrs by MTT assay; settings: HCC827, 72 h
[36] = Cytotoxicity against human H820 cells after 72 hrs by MTT assay; settings: NCI-H820, 72 h
[37] = system: A549; assay: Cytotoxicity against human A549 cells after 72 hrs by MTT assay; settings: A549, 72 h

pIC50 [4]: < 5.00
pIC50 [6]: < 5.00
pIC50 [7]: 5.55
pIC50 [11]: < 5.00
pIC50 [12]: < 5.00
pIC50 [15]: < 5.00
pIC50 [23]: < 5.00
pIC50 [24]: < 5.00
pIC50 [28]: < 6.00
Cmax [32]: 5310 ng/mL
pIC50 [34]: < 5.00
SMILES: Cc1ccc(NC(=O)Nc2nnc(Sc3ncnc4cc(OCCCN5CCOCC5)ccc34)s2)cc1
Activity [1]: inactive
pIC50 [2]: < 4.70
pIC50 [3]: < 4.70
pIC50 [5]: < 4.70
pIC50 [8]: 5.43
Activity [9]: inactive
pIC50 [10]: < 5.00
pIC50 [13]: 4.80
pIC50 [14]: < 4.70
pIC50 [16]: < 4.70
pIC50 [17]: 5.20
pIC50 [18]: 8.22
pIC50 [19]: 4.73
inhibition in vivo at 100 mg/kg [20]: 115%
inhibition in vivo at 20 mg/kg [21]: 66%
Activity [22]: Active
pIC50 [25]: < 4.70
Activity [26]: Active
pIC50 [27]: 5.05
Activity [29]: Non-toxic
Activity [30]: Active
pIC50 [31]: < 4.70
pIC50 [33]: < 4.70
pIC50 [35]: 4.90
pIC50 [36]: < 4.70
pIC50 [37]: < 4.70
